Results as given in ChEMBL document CHEMBL4619701, “Neutral analogs of the heat shock protein 70 (Hsp70) inhibitor, JG-98” (Bioorg Med Chem Lett, 2020).

Tests used:
CWR22R [1] = assay: Antiproliferative activity against human 22Rv1 cells assessed as cell growth inhibition; type: functional, cell-based
MCF7 [2] = assay: Antiproliferative activity against human MCF7 cells assessed as cell growth inhibition; type: functional, cell-based
PC-3 [3] = assay: Antiproliferative activity against human PC3 cells assessed as cell growth inhibition; type: functional, cell-based
CWR22R [4] = assay: Potency index, ratio of JG-98 IC50 to compound IC50 for human 22Rv1 cells; type: functional
[5] = Inhibition of HSP70 in human 22Rv1 cells assessed as induction of heat shock response by measuring HSP72 level measured after 24 hrs by Western blot analysis; type: cell-based; conditions: cwr22r
Method in brief: (§1)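 22Rv1 cells were treated for 24 h at the indicated concentrations, then lysed and analysed by western blot for the named protein. Blots are representative of at least two independent experiments. Quantifications are averages of at least two independent experiments, with error bars as S.E.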

CWR22R [6] = assay: Inhibition of HSP70 in human 22Rv1 cells assessed as reduction in c-Raf1 protein level at 0.3 to 5 uM measured after 24 hrs by Western blot analysis; type: cell-based; method in brief: as §1
CWR22R [7] = assay: Inhibition of HSP70 in human 22Rv1 cells assessed as reduction in Akt-1 protein level at 0.3 to 5 uM measured after 24 hrs by Western blot analysis; type: cell-based; method in brief: as §1
PC-3 [8] = assay: Potency index, ratio of JG-98 IC50 to compound IC50 for human PC3 cells; type: functional
[9] = Inhibition of HSP70 in human 22Rv1 cells assessed as induction of heat shock response by measuring HSP90 level at 0.3 to 5 uM measured after 24 hrs by Western blot analysis; type: cell-based; conditions: cwr22r; method in brief: as §1
CWR22R [10] = assay: Inhibition of HSP70 in human 22Rv1 cells assessed as reduction in HuR protein level at 0.3 to 5 uM measured after 24 hrs by Western blot analysis; type: cell-based; method in brief: as §1
MCF7 [11] = assay: Potency index, ratio of JG-98 IC50 to compound IC50 for human MCF7 cells; type: functional
CWR22R [12] = assay: Inhibition of HSP70 in human 22Rv1 cells assessed as reduction in CDK4 protein level at 0.3 to 5 uM measured after 24 hrs by Western blot analysis; type: cell-based; method in brief: as §1

| SMILES | IC50 (CWR22R [1]) | IC50 (MCF7 [2]) | IC50 (PC-3 [3]) | other results |
| --- | --- | --- | --- | --- |
| CCn1c(=O)/c(=C2\Sc3cc(F)ccc3N2C)s/c1=C\c1ccncc1Nc1ccccc1Cl | 490 nM | 1300 nM | 1200 nM | – |
| CCn1c(=O)/c(=C2\Sc3ccccc3N2C)s/c1=C\c1ccncc1Nc1ccccc1Cl | 460 nM | 750 nM | 780 nM | – |
| CCn1c(=O)/c(=C2\Sc3ccccc3N2C)s/c1=C\c1ccncc1Nc1ccccc1F | 300 nM | 330 nM | 360 nM | – |
| CCn1c(=O)/c(=C2\Sc3ccccc3N2C)s/c1=C\c1ccncc1Nc1cc(F)ccc1F | 1100 nM | 1500 nM | 1200 nM | – |
| CCn1c(=O)/c(=C2\Sc3ccc(OC)cc3N2C)s/c1=C\c1ccncc1Nc1ccccc1Cl | 500 nM | 710 nM | 760 nM | – |
| CCn1c(=O)/c(=C2\Sc3ccc(OC)cc3N2C)s/c1=C\c1ccncc1Nc1ccccc1C | 410 nM | 420 nM | 370 nM | – |
| CCn1c(=O)/c(=C2\Sc3ccc(OC)cc3N2C)s/c1=C\c1ccncc1Nc1ccccc1F | 190 nM | 130 nM | 100 nM | – |
| CCn1c(=O)/c(=C2\Sc3ccc(C)cc3N2C)s/c1=C\c1ccncc1Nc1ccccc1C | 480 nM | 400 nM | 330 nM | – |
| CCn1c(=O)/c(=C2\Sc3cc(F)ccc3N2C)s/c1=C\c1ccncc1Nc1ccccc1C | 2300 nM | 1300 nM | 2300 nM | – |
| CCn1c(=O)/c(=C2\Sc3cc(F)ccc3N2C)s/c1=C\c1ccncc1Nc1ccccc1F | 150 nM | 230 nM | 260 nM | – |
| c1ccc(Nc2nc(-c3nc4ccccc4s3)cs2)nc1 | 3200 nM | 3600 nM | 6700 nM | – |
| CCn1c(=O)/c(=C2\Sc3ccccc3N2C)s/c1=C\c1ccncc1Nc1cc(C)ccc1C | 1800 nM | 1700 nM | 2000 nM | – |
| CCc1ccc2c(c1)S/C(=c1/s/c(=C\c3ccncc3Nc3ccccc3F)n(CC)c1=O)N2C | 1200 nM | 1200 nM | 2200 nM | – |
| COc1ccc(Cl)c(Nc2cccc(-c3nc4ccccc4s3)c2)c1 | 2100 nM | 710 nM | 2200 nM | – |
| CCn1c(=O)/c(=C2\Sc3ccc(C)cc3N2C)s/c1=C\c1ccncc1Nc1ccccc1Cl | 350 nM | 650 nM | 500 nM | – |
| c1ccc(Nc2nc(-c3nc4ccccc4s3)cs2)cc1 | 6900 nM | 7600 nM | 5500 nM | – |
| CCn1c(=O)/c(=C2\Sc3ccccc3N2C)s/c1=C\c1ccncc1Nc1ccccc1C | 470 nM | 990 nM | 1200 nM | – |
| CCn1c(=O)/c(=C2\Sc3ccc(C)cc3N2C)s/c1=C\c1ccncc1Nc1ccccc1F | 150 nM | 100 nM | 70 nM | Ratio IC50 (CWR22R [4]): 7 - 10; inhibition (INH) [5]: Not Active; inhibition (CWR22R [6]): 50%; inhibition (CWR22R [7]): 50%; Ratio IC50 (PC-3 [8]): 7 - 10; inhibition (INH) [9]: Not Active; inhibition (CWR22R [10]): 50%; Ratio IC50 (MCF7 [11]): 7 - 10; inhibition (CWR22R [12]): 50% |
| c1ccc(Nc2cccc(-c3nc4ccccc4s3)c2)nc1 | 13000 nM | 13000 nM | 4800 nM | – |
